# Compound activity as filed in PubChem.
# Apaf1 inhib: inhibitors of human Apaf-1 apoptosome, primary screen, biochemical, DEVD-Rh110 fluorescence, uHTS; reconstituted apoptosome caspase-3 activity; AID 489030, 2010; inhibition, % at 20 µM; Apoptotic protease-activating factor 1 (Homo sapiens), O14727; 0.71% of 330,000 active; active = inhibition of at least 40% at 20 µM;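 also: plate controls were DMSO wells for no effect and DEVD-CHO caspase inhibitor wells for full effect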
#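 Material: reconstituted apoptosome with Apaf-1, cytochrome c, caspase-9, procaspase-3, dATP. Technique: Rh110 fluorescence intensity. Buffer or medium: pH 7.5 Hepes buffer with CHAPS, BSA, DTT. Times: 30 min plus 50 min, RT.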
# PAD4 inh: human PAD4 inhibitors, primary screen, biochemical, fluorescence polarization, 1536-well format; recombinant PAD4, RCA probe fluorescence polarization; inhibition, % at 6.36 µM; 0.41% of 330,000 active; AID 485272, 2010;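 active = percent inhibition above a cutoff equal to the mean of all tested compounds plus 3 SD, cut at about 15% in these data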;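 also: 0% = PAD4 with RCA probe and DMSO and 100% = probe without PAD4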
# Target sequence (Q9UM07 whole entry, looked up): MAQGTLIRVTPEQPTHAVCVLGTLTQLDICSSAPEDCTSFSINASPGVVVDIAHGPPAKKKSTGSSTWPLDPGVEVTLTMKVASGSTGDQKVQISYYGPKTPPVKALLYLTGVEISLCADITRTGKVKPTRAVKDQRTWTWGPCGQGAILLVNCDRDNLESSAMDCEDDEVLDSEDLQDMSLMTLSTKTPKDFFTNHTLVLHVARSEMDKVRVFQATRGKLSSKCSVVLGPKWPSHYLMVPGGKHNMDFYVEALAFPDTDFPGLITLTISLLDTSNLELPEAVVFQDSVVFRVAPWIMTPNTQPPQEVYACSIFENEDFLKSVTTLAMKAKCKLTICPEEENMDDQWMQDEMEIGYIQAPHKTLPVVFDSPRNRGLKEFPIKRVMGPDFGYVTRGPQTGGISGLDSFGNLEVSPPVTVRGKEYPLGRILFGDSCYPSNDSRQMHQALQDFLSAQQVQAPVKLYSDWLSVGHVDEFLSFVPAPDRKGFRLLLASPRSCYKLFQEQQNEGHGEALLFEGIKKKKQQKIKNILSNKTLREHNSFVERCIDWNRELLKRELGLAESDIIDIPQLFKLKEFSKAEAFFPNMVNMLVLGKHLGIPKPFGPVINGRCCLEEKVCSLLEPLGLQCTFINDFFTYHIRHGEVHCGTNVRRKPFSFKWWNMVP
# GSTO1 inh: inhibitors of recombinant GSTO1, primary screen, counter-screen for RBBP9 inhibitor project, biochemical, fluorescence polarization. Glutathione S-transferase omega-1 (Homo sapiens), P78417. activity-based probe fluorescence polarization. inhibition, % at 5.96 µM. 1.1% of 300,000 active;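 active = inhibition above the campaign mean inhibition plus 3 SD, cut at about 35% in these data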;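 also: 0% = GSTO1-1 with DMSO and 100% = wells lacking GSTO1-1 enzyme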
# GASC-1 inh: inhibitors of GASC-1 histone demethylase, primary screen, biochemical, fluorescence, DELFIA europium; GST-JMJD2C(1-420) H3K9me3 demethylation; 0.069% of 330,000 active; inhibition, % at 2.35 µM; AID 2099, 2009; Lysine-specific demethylase 4C (Homo sapiens), Q9H3R0;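 active = more than half of a compound's replicate wells show inhibition beyond 50%, single wells judged on their own value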;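 also: signal counts dimethyl H3K9 product captured on neutravidin plate; 0% = median of DMSO wells and 100% = 0.3 times that DMSO median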
# TDP2 inh: human TDP2 enzyme inhibitors, primary screen, biochemical, epi absorbance, recombinant enzyme. Tyrosyl-DNA phosphodiesterase 2 (Homo sapiens), O95551. T5PNP hydrolysis, p-nitrophenol absorbance 415 nm. inhibition, % at 12.8 µM. 0.34% of 370,000 active. AID 720702, 2013;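 active = inhibition above the mean of all tested compounds plus 3 SD, set per campaign, cut at about 25% in these data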;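 also: 0% = DMSO with enzyme and 100% = buffer with substrate but no TDP2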
#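 Material: recombinant human TDP2; quantity: TDP2 enzyme at 120 nM final; medium: Tris-HCl pH 7.5 with MgCl2; compound: single concentration, 12.8 µM nominal, with 1% DMSO; incubation: 2 h enzyme incubation at 37 °C; signal: epi absorbance; measure: percent inhibition; benchmarks: high control without enzyme, low control DMSO plus TDP2; repeats: singlicate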
# UBC9 SUMO inh: inhibitors of in vitro SUMOylation cascade, primary screen, biochemical, HTRF, uHTS | inhibition, % at 35 µM | HTRF SUMOylation assay, SAE1/SAE2 + UBC9 | 0.36% of 290,000 active | AID 2006, 2009 | SUMO-conjugating enzyme UBC9 (Homo sapiens), P63279; in the data active = inhibition above about 50%, passing the limit was not always enough
# GSTO1 confirm: GSTO1 inhibitor hit confirmation, counter-screen for RBBP9 inhibitor project, biochemical, fluorescence polarization, triplicate; inhibition, % at 5.96 µM; shares compounds with GSTO1 inh; recombinant GSTO1, probe fluorescence polarization; 54% of 2,400 active;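 active = inhibition above the primary screen's cutoff, its mean inhibition plus 3 SD, cut at about 35% in these data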;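 also: loss of polarization as inhibitors block binding of rhodamine sulfonate ester activity probe; 0% = GSTO1 with DMSO and 100% = wells lacking GSTO1 enzyme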
# PAD4 FP conf: human PAD4 inhibitors, confirmation, biochemical, fluorescence polarization; 28% of 1,200 active; recombinant PAD4, RCA probe fluorescence polarization; inhibition, % at 6.36 µM; shares compounds with PAD4 inh;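 active = mean inhibition across replicates above the hit cutoff set by the earlier primary screen, cut at about 15% in these data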;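 also: inhibitors block active-site labeling by the probe so polarization falls; 0% = PAD4 with probe and DMSO and 100% = probe without PAD4 enzyme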
# Apaf-1 inh conf2: Apaf-1 inhibitors, single-dose retest, confirmation, biochemical, fluorescence, DEVD-Rh110, 20 µM. shares compounds with Apaf1 inhib. reconstituted apoptosome, caspase-3 DEVD-Rh110 fluorescence. inhibition, % at 20 µM. 25% of 1,800 active;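 active = mean inhibition of at least 40% at 20 µM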;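 also: plate controls were DMSO wells for no effect and DEVD-CHO caspase inhibitor control wells for full effect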
# Rh110 interf inh: Rh110 fluorescence interference by putative Apaf-1 inhibitors, confirmation, artefact control for Apaf-1 inhibitor project, biochemical, 20 µM. shares compounds with Apaf1 inhib. quenched caspase reaction. activation (fluorescence interference), % at 20 µM. 1,800 tested, under 10 active. AID 504615, 2011;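 active = signal rise of 40% or more at 20 µM, treated as a fluorescence artifact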
# Apaf1 inh interf: fluorescence interference of Apaf-1 inhibitor hits, dose response, artefact control for Apaf-1 inhibitor project. fluorescence interference counterscreen, Apaf-1 assay format. IC50, µM. 460 tested, under 10 active. shares compounds with Apaf1 inhib; call rule not given here
# TDP2 confirm: human TDP2 enzyme inhibitors, retest, confirmation, biochemical, epi absorbance, recombinant enzyme; shares compounds with TDP2 inh; absorbance read-out; inhibition, % at 12.8 µM; 22% of 1,100 active; in the data active = inhibition above about 25%;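 also: 0% = vehicle with enzyme and 100% = no enzyme buffer only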
# Starred values were filed as active, the others as inactive; nt = not tested or not shown. A selection: hits, their analogues and other compounds. The true share with any hit is near 1.6%.
SMILES,Apaf1 inhib,PAD4 inh,GSTO1 inh,GASC-1 inh,TDP2 inh,UBC9 SUMO inh,GSTO1 confirm,Apaf-1 inh conf2,Rh110 interf inh,TDP2 confirm,others
O=C(CN1CCCc2ccccc21)NCc1ccccc1F,nt,nt,nt,nt,7,nt,nt,nt,nt,nt,
COc1cc(Br)c(C(=O)c2nccc3cc(OC)c(OC)cc23)cc1OC,89*,73*,94*,0,91*,nt,90*,79*,3,56*,PAD4 FP conf=59*;Apaf1 inh interf=>100
COC(=O)C1CN(Cc2cn(Cc3ccc(F)cc3)nn2)CCS(=O)(=O)N1Cc1ccc(F)cc1 (stereo not drawn),nt,nt,nt,nt,-12,nt,nt,nt,nt,nt,
Oc1ccc(Oc2ccccc2F)c2cccnc12,nt,nt,nt,nt,2,nt,nt,nt,nt,nt,
CN(C)c1cccc2c1c(NS(=O)(=O)c1cn(C)cn1)nn2C,62*,-2,54*,-7,44*,39,5,17,-3,32*,
N#Cc1sc2nc(-c3ccccc3)cc(-c3ccco3)c2c1N,90*,46*,66*,23,54*,88,78*,14,-4,56*,PAD4 FP conf=116*
CCN(CC)C(=O)CC[C@@H]1CC[C@]2(CCCN(Cc3ccncc3)C2)O1,nt,nt,nt,nt,10,nt,nt,nt,nt,nt,
Oc1c(Br)cc(C=Nc2ccc3nc(-c4ccccc4)[nH]c3c2)c(O)c1Br,65*,37*,53*,17,3,44,42*,38,1,nt,PAD4 FP conf=10
O=C1N/C(=C\c2ccc(O)cc2)C(=O)c2ccccc21,97*,30*,75*,-10,nt,38,79*,74*,0,nt,PAD4 FP conf=-3;Apaf1 inh interf=>100
O=C(Nc1ccc(Cl)cc1)O[C@@H]1CC[C@@]23CCCN2C(=O)CCC[C@H]3C1,nt,nt,nt,nt,1,nt,nt,nt,nt,nt,
N#Cc1sc2nc(C3CC3)cc(-c3ccccc3)c2c1N,30,7,-3,13,-1,32,nt,nt,nt,nt,
O=S1(=O)c2c(NCc3ccco3)cccc2Oc2ccccc2CN1Cc1cn(Cc2ccc(F)cc2)nn1,nt,nt,nt,nt,-10,nt,nt,nt,nt,nt,
O=C1C(Cl)=C(NCCN2CCOCC2)C(=O)c2ccccc21,46*,-15,42*,3,31*,-3,6,47*,2,9,Apaf1 inh interf=>100
O=C(c1ccccc1)c1coc2c1C(=O)c1ccccc1C2=O,64*,-10,60*,-33,4,39,39*,70*,6,nt,Apaf1 inh interf=>100
Cc1ccc(-n2c(COc3ccccc3)nnc2SCC(=O)Nc2ccccc2-c2ccccc2)cc1,nt,nt,nt,nt,-6,nt,nt,nt,nt,nt,
COc1ccc(NC(=O)Nc2ccc(O)c3ccccc23)cc1,52*,23*,65*,-20,45*,nt,6,16,-4,18,PAD4 FP conf=-2
COc1cc2c(cc1OC)C(SC)=NC1(CCCC1)C2,4,0,6,-4,-7,20,nt,nt,nt,nt,
CC(COc1cccc(F)c1)CN1CCC(C(O)(c2ccccc2)c2ccccc2)CC1 (stereo not drawn),nt,nt,nt,nt,-7,nt,nt,nt,nt,nt,
O=C1C=C(Nc2ccccc2C(=O)O)c2ccccc2C1=O,91*,18*,75*,0,46*,nt,88*,93*,-1,50*,PAD4 FP conf=61*;Apaf1 inh interf=>100
Cn1nc(-c2ccccn2)nc2c(=O)n(C)c(=O)nc1-2,98*,74*,97*,54*,91*,102*,92*,100*,-1,85*,PAD4 FP conf=67*;Apaf1 inh interf=>100
CC(C)(C)N1Cc2nnn(CC3CCCCC3)c2-c2ccccc2S1(=O)=O,nt,nt,nt,nt,-8,nt,nt,nt,nt,nt,
Nc1ccc(N2CCCCC2)c2nonc12,97*,69*,92*,-2,82*,102,62*,nt,nt,89*,
Nc1ccc2nn(-c3ccc(F)cc3)nc2c1,88*,-4,43*,3,34*,31,48*,24,-4,12,
O=C1C(Cl)=C(NC(=O)c2ccccc2)C(=O)C(Cl)=C1NC(=O)c1ccccc1,56*,51*,79*,2,59*,51*,14,nt,nt,33*,
O=C1c2ccccc2C(=O)C12OC2c1cccc2ccccc12 (stereo not drawn),94*,-15,75*,32,73*,96*,71*,nt,nt,76*,
SMILES,Apaf1 inhib,PAD4 inh,GSTO1 inh,GASC-1 inh,TDP2 inh,UBC9 SUMO inh,GSTO1 confirm,Apaf-1 inh conf2,Rh110 interf inh,TDP2 confirm,others
Cc1ccc(OCc2nnc(SCC(=O)Nc3ccc(S(N)(=O)=O)cc3)n2-c2ccc(Cl)cc2)cc1,nt,nt,nt,nt,2,nt,nt,nt,nt,nt,
CC(C)C[C@H]1COc2cccc(F)c2S(=O)(=O)N1Cc1cn(Cc2ccc(Cl)cc2)nn1,nt,nt,nt,nt,1,nt,nt,nt,nt,nt,
COC(=O)[C@@]12CCCCC=C1N(CCc1ccc(Cl)cc1)C(=O)[C@H]2CC(=O)NCc1cccc(C(F)(F)F)c1,nt,nt,nt,nt,0,nt,nt,nt,nt,nt,
O=c1oc2ccccc2cc1-c1csc(Cc2nc(-c3ccc(Cl)cc3)cs2)n1,6,0,1,3,-3,29,nt,nt,nt,nt,
CN1C2=NC(c3ccccc3)CC(=O)N2/C(=C\c2ccccc2)C1c1ccccc1C(F)(F)F (stereo not drawn),nt,nt,nt,nt,-2,nt,nt,nt,nt,nt,
C#CCN(C)S(=O)(=O)c1ccc(N2CCCC2)cc1Br,nt,nt,nt,nt,2,nt,nt,nt,nt,nt,
COc1ccc(OC)c(S(=O)(=O)Nc2ccc(O)c3ccccc23)c1,13,-2,60*,-5,41*,26,8,nt,nt,8,
COc1ccc(-n2[nH]c(C)cc2=O)cc1,24,64*,59*,15,71*,13,13,nt,nt,33*,PAD4 FP conf=3
